Calls of active or inactive are those of the source. The rule behind the calls is not given here.
Legend:
RAW264.7 [1] = assay: Antiinflammatory activity against mouse RAW264.7 cells assessed as reduction in LPS-stimulated ROS production at 20 uM pretreated for 1 hrs followed by LPS addition and measured after 24 hrs by DCFH-DA dye based fluorescence assay; type: functional, cell-based
Procedure, shortened: (§1)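 RAW264.7 cells at about 1×10^4 cells/well, grown 12 h, pretreated 1 h, then LPS 1 μg/mL for 24 h. Loaded with DCFH-DA at 100 μM final in FBS-free medium, 30 min at 37°C. After washing, fluorescence read at Ex 485/Em 520 nm on a plate reader; confocal imaging done in parallel dishes.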

[2] = molecular target: T1, Prostaglandin G/H synthase 1 (Ovis aries) (UniProt P05979); assay: Inhibition of ovine COX1 at 30 uM using arachidonic acid as substrate pretreated for 5 mins followed by substrate addition and measured after 2 mins by fluorescence based enzyme immunoassay
T1 sequence (whole entry): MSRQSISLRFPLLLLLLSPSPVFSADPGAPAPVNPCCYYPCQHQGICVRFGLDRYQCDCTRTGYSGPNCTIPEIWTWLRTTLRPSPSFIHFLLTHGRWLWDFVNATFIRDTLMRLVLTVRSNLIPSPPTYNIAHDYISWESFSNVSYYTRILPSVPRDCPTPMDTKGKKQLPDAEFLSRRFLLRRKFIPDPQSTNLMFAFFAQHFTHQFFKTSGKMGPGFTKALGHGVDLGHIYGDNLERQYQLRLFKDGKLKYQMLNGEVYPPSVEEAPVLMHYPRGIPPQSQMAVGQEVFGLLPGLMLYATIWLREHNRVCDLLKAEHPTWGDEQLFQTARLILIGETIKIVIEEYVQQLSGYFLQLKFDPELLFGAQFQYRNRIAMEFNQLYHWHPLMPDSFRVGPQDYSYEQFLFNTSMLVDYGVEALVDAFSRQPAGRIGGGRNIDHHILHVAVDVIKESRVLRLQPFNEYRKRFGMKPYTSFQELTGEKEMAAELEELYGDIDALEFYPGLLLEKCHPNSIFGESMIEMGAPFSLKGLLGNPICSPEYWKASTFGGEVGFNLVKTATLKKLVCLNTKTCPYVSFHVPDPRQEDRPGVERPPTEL

[3] = molecular target: T2, Prostaglandin G/H synthase 2 (Homo sapiens) (UniProt P35354); assay: Inhibition of recombinant human COX2 at 30 uM using arachidonic acid as substrate pretreated for 5 mins followed by substrate addition and measured after 2 mins by fluorescence based enzyme immunoassay
T2 sequence (whole entry): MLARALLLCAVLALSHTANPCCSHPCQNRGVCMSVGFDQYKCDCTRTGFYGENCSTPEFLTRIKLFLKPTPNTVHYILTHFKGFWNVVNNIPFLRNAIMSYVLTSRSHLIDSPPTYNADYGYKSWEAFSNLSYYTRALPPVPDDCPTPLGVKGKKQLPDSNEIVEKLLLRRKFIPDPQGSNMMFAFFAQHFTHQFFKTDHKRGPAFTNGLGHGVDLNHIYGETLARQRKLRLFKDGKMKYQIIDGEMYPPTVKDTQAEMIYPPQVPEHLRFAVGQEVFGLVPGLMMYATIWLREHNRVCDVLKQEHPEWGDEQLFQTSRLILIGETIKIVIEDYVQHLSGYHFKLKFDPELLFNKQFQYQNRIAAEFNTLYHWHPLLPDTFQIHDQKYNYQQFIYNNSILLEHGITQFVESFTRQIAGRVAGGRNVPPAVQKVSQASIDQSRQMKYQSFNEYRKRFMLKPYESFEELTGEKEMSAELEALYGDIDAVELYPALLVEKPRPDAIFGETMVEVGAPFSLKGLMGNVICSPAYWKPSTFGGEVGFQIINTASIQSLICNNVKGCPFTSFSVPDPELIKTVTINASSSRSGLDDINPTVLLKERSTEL

RAW264.7 [4] = assay: Antiinflammatory activity against mouse RAW264.7 cells assessed as downregulation of LPS-stimulated COX2 protein expression at 10 uM pretreated for 1 hrs followed by LPS addition and measured after 24 hrs by Western blot analysis; type: functional, cell-based
Procedure, shortened: (§2)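 RAW264.7 macrophages (DMEM, 10% heat-inactivated FBS, 37 °C, 5% CO2) pretreated with compound, then cultured with or without LPS 1 µg/mL for 24 h. Lysates in buffer with protease/phosphatase inhibitors, BCA-normalised, 10% SDS-PAGE, PVDF transfer, milk/TBS-T block, primary antibody overnight at 4 °C, HRP anti-rabbit secondary, chemiluminescence. Dexamethasone 10 µM positive control; mean ± SD of three independent experiments.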

RAW264.7 [5] = assay: Antiinflammatory activity against mouse RAW264.7 cells assessed as downregulation of LPS-stimulated iNOS protein expression at 10 uM pretreated for 1 hrs followed by LPS addition and measured after 24 hrs by Western blot analysis; type: functional, cell-based; procedure, shortened: as §2
[6] = molecular target: T3, I-kappa-B kinase (Mus musculus) (UniProt Q60680+O88351+O88522); assay: Inhibition of LPS-stimulated IKK phosphorylation in mouse RAW264.7 cells at 5 to 20 uM pretreated for 1 hrs followed by LPS addition and measured after 30 mins by Western blot analysis; type: cell-based
[7] = molecular target: T4, Prostaglandin G/H synthase 2 (Mus musculus) (UniProt Q05769); assay: Inhibition of COX2 in mouse RAW264.7 cells assessed as decrease in LPS-stimulated PGE2 production pretreated for 1 hrs followed by LPS addition and measured after 24 hrs by sandwich ELISA; type: cell-based
T4 sequence (whole entry): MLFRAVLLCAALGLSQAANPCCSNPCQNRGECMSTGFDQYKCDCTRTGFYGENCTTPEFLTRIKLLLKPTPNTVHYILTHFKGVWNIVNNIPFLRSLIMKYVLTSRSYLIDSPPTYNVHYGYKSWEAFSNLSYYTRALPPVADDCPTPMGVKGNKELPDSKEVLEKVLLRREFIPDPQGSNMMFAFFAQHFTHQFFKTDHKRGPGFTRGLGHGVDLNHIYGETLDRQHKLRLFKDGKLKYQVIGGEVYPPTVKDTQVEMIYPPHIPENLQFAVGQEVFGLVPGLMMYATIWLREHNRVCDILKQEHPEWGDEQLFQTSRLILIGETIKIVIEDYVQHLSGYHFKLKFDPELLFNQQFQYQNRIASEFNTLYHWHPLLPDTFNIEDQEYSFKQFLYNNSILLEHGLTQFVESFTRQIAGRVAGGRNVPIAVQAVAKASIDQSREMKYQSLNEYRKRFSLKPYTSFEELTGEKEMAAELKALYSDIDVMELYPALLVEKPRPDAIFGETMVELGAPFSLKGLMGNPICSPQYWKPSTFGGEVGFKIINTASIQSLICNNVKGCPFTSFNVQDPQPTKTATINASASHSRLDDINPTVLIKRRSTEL
Procedure, shortened: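 RAW264.7 cells at about 1×10^4 cells/well, grown 12 h. Pretreated 1 h at 2.5, 5 or 10 μM, then stimulated with LPS 100 ng/mL for 24 h. PGE2 in the medium measured by PGE2 express ELISA, absorbance at 415 nm. Representative of three independent experiments.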

[8] = molecular target: Transcription factor p65 (Mus musculus) (UniProt Q04207); assay: Inhibition of LPS-induced NFkappaB p65 nuclear translocation in mouse RAW264.7 cells at 20 uM preincubated for 1 hrs followed by LPS-stimulation and measured after 24 hrs by DAPI staining based confocal microscopic method; type: cell-based
Transcription factor p65 (Mus musculus), sequence (Q04207 whole entry): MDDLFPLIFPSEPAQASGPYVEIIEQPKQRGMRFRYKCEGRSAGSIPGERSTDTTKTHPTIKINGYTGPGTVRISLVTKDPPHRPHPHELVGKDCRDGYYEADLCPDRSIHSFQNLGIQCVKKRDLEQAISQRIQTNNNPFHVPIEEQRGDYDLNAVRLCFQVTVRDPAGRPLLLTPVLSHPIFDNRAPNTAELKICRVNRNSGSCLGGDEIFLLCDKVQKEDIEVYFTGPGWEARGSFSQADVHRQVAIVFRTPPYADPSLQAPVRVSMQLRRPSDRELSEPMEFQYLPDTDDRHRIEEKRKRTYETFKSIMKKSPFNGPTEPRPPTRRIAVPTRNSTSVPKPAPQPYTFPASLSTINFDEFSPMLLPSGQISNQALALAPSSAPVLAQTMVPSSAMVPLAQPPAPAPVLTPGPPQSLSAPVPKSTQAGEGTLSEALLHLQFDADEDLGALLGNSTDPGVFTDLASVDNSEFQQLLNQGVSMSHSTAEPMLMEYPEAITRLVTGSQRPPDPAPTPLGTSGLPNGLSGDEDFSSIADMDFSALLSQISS

RAW264.7 [9] = assay: Antiinflammatory activity against mouse RAW264.7 cells assessed as downregulation of LPS-stimulated iNOS protein expression pretreated for 1 hrs followed by LPS addition and measured after 24 hrs by Western blot analysis; type: functional, cell-based
Procedure, shortened: (§3)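 Cells treated at various concentrations, then cultured with or without LPS (1 µg/mL) for 24 h; dexamethasone 10 µM as positive control. Lysates taken in buffer with protease/phosphatase inhibitors and protein quantified by BCA. Equal protein run on 10% SDS-PAGE, transferred to PVDF, blocked in TBS-T/5% milk, then primary antibodies overnight at 4°C and HRP anti-rabbit secondary. Mean ± SD, n=3.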

[10] = Cytotoxicity against rat Ac2F cells assessed as reduction in cell viability up to 50 uM incubated of WST assay; type: cell-based
Procedure, shortened: (§4)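 Cells seeded at 1.0×10^4 cells/well, grown 12 h in DMEM with 10% FBS, then exposed 24 h to 10, 25 or 50 μM; medium-only controls. WST reagent added for 1 h at 37°C and absorbance read at 450 nm. Cells in exponential phase.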

[11] = molecular target: Transcription factor p65 (Mus musculus) (UniProt Q04207); assay: Inhibition of LPS-stimulated NFkappaB p65 nuclear translocation in mouse RAW264.7 cells retreated for 1 hrs followed by LPS addition and measured after 30 mins by Western blot analysis; type: cell-based
RAW264.7 [12] = assay: Antiinflammatory activity against mouse RAW264.7 cells assessed as reduction in LPS-stimulated ROS production pretreated for 1 hrs followed by LPS addition and measured after 24 hrs by DCFH-DA dye based fluorescence assay; type: functional, cell-based; procedure, shortened: as §1
RAW264.7 [13] = assay: Antiinflammatory activity against mouse RAW264.7 cells assessed as downregulation of LPS-stimulated COX2 protein expression at 20 uM pretreated for 1 hrs followed by LPS addition and measured after 24 hrs by Western blot analysis; type: functional, cell-based; procedure, shortened: as §3
RAW264.7 [14] = assay: Antiinflammatory activity against mouse RAW264.7 cells assessed as decrease in LPS-stimulated TNFalpha production pretreated for 1 hrs followed by LPS addition and measured after 24 hrs by sandwich ELISA; type: functional, cell-based
RAW264.7 [15] = assay: Antiinflammatory activity against mouse RAW264.7 cells assessed as decrease in LPS-stimulated IL6 production pretreated for 1 hrs followed by LPS addition and measured after 24 hrs by sandwich ELISA; type: functional, cell-based
Procedure, shortened: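 RAW264.7 cells seeded at about 1×10^4 cells/well and grown 12 h. Pretreated 1 h with 2.5, 5 or 10 μM, then LPS 100 ng/mL added: 24 h for IL-6, 3 h for TNF-α. Cytokines in the medium quantified by sandwich ELISA, A450. Representative of three independent experiments.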

RAW264.7 [16] = assay: Antiinflammatory activity against mouse RAW264.7 cells assessed as downregulation of LPS-stimulated iNOS protein expression at 20 uM pretreated for 1 hrs followed by LPS addition and measured after 24 hrs by Western blot analysis; type: functional, cell-based; procedure, shortened: as §3
RAW264.7 [17] = assay: Antiinflammatory activity against mouse RAW264.7 cells assessed as inhibition of LPS-stimulated NO production pretreated for 1 hrs followed by LPS addition and measured after 24 hrs by Griess reagent based assay; type: functional, cell-based
Procedure, shortened: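 RAW264.7 cells at about 1×10^4 cells/well, grown 12 h. Pretreated 1 h at 2.5, 5 or 10 μM, then LPS 25 ng/mL for 24 h. Supernatant mixed 1:1 with Griess reagent for 15 min at 37°C in the dark, A520 read. Nitrite quantified against 0–100 μM sodium nitrite standards.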

RAW264.7 [18] = assay: Antiinflammatory activity against mouse RAW264.7 cells assessed as downregulation of LPS-stimulated COX2 protein expression pretreated for 1 hrs followed by LPS addition and measured after 24 hrs by Western blot analysis; type: functional, cell-based; procedure, shortened: as §3
L929 = assay: Cytotoxicity against mouse L929 cells assessed as reduction in cell viability up to 50 uM incubated of WST assay; type: cell-based; procedure, shortened: as §4
RAW264.7 [19] = assay: Cytotoxicity against mouse RAW264.7 cells assessed as reduction in cell viability up to 50 uM incubated of WST assay; type: cell-based; procedure, shortened: as §4
[20] = molecular target: T3, I-kappa-B kinase (Mus musculus); assay: Inhibition of LPS-stimulated IKK phosphorylation in mouse RAW264.7 cells assessed as decrease in IkappaBalpha phosphorylation level at 5 to 20 uM pretreated for 1 hrs followed by LPS addition and measured after 30 mins by Western blot analysis; type: cell-based

O=C(O)Cc1ccccc1Nc1c(Cl)cccc1Cl
Activity (RAW264.7 [1]): Active

O=C(N/N=C/c1ccco1)c1cn(Cc2ccc(Cl)cc2)c2ccccc12
inhibition [2]: Active | inhibition [3]: Active

C[C@@H]1C[C@H]2[C@@H]3CCC4=CC(=O)C=C[C@]4(C)[C@@]3(F)[C@@H](O)C[C@]2(C)[C@@]1(O)C(=O)CO
Activity (RAW264.7 [4]): Active | Activity (RAW264.7 [5]): Active

CCCCC/C=N/NC(=O)c1cn(Cc2ccc(Cl)cc2)c2ccccc12
inhibition [2]: Active | inhibition [3]: Active

N#Cc1ccc(/C=N/NC(=O)c2cn(Cc3ccc(Cl)cc3)c3ccccc23)cc1
Activity (RAW264.7 [1]): Active | inhibition [6]: Active | inhibition [7]: Active | inhibition [8]: Active | Activity (RAW264.7 [9]): Dose-dependent effect | Activity [10]: Non-Toxic | inhibition [11]: Dose-dependent effect | inhibition [2]: Active | Activity (RAW264.7 [12]): Dose-dependent effect | Activity (RAW264.7 [13]): Active | inhibition [3]: Active | Activity (RAW264.7 [14]): Dose-dependent effect | Activity (RAW264.7 [15]): Dose-dependent effect | Activity (RAW264.7 [16]): Active | inhibition (RAW264.7 [17]): Dose-dependent effect | Activity (RAW264.7 [18]): Dose-dependent effect | Activity (L929): Non-Toxic | Activity (RAW264.7 [19]): Non-Toxic | inhibition [20]: Active

Source: ChEMBL document CHEMBL4406809, “Design of balanced COX inhibitors based on anti-inflammatory and/or COX-2 inhibitory ascidian metabolites” (Eur J Med Chem, 2019)
